Kir21 block: inhibitors of mouse Kir2.1 inward-rectifier potassium channel | actives 0.85% (n = 310,000) | AID 1672 | HEK293-Kir2.1, FluxOR thallium flux fluorescence; stronger effect = lower value | B-score at 10 µM;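 active means fluorescence ratio B-score at or below minus 3 SD of library scores, with starting-brightness B-score within 2 SD, cut at about -4.2 in these data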;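 further: channel flux triggered by added potassium and thallium sulfate stimulus; B-score of peak minus minimum fluorescence over baseline after thallium stimulus; more negative B-score means stronger Kir2.1 block with less thallium influx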
Target sequence (P35561 whole entry, looked up): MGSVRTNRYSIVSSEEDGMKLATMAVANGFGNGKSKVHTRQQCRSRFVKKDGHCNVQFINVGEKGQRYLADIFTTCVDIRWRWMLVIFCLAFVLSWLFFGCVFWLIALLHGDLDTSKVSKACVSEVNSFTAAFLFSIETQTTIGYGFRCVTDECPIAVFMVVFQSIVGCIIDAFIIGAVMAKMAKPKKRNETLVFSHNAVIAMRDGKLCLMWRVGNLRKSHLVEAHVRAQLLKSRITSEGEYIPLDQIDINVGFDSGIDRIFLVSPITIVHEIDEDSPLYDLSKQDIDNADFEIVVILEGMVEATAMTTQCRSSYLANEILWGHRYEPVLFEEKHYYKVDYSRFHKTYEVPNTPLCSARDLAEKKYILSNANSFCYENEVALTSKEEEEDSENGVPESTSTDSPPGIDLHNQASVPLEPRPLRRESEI
KCNK3 block: human KCNK3 channel inhibition, primary screen; CHO-KCNK3 thallium flux, FluxOR fluorescence; stronger effect = lower value; B-score at 10 µM; actives 0.84% (n = 340,000);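 active means B-score under library mean minus 4 SD, starting fluorescence ratio at most library mean plus 5 SD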;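 further: more negative B-score means stronger inhibition of thallium flux through KCNK3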
KCNQ1 block: inhibitors of human KCNQ1 potassium channel; P51787; CHO-K1 KCNQ1, FluxOR thallium flux fluorescence; stronger effect = higher value; B-score at 10 µM; actives 1.3% (n = 310,000);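 active means compounds whose thallium flux B-score, printed positive for inhibition, exceeds three library SD while starting fluorescence stays within three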;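 further: channel opened by potassium depolarization with thallium stimulus after 20 min compound exposure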
hERG rescue: hERG (human) protection from proarrhythmic block; actives 0.51% (n = 310,000); activation (rescue from dofetilide block), less the hit threshold, % at 10 µM; Q12809; CHO-hERG, FluxOR thallium flux, dofetilide IC70 present;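 active means activation above the mean of controls blocked by dofetilide plus 5 SD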;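 further: thallium influx through hERG after potassium depolarization seen as dye fluorescence rise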
KCNQ1 act: potentiates or activates the human KCNQ1 potassium channel; P51787; CHO-K1 KCNQ1, thallium flux FluxOR fluorescence; stronger effect = higher value; B-score at 10 µM; actives 0.35% (n = 310,000); AID 2648;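 active means fluorescence ratio B-score, a plate-corrected score, at least three library SD, with initial intensity B-score within 5 SD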
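Assay system: stable KCNQ1 CHO-K1 line; medium: assay buffer, equal DMSO in all wells; timing: 90 min dye loading and 20 min compound exposure, both at room temperature; technique: kinetic FluxOR thallium fluorescence, 10-s 1-Hz baseline, 110-s post-stimulus read; read-out basis: B score of baseline-normalized fluorescence ratio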
KCNK9 inh: human KCNK9 channel inhibition. AID 488922. actives 1.2% (n = 310,000). HEK293 KCNK9, FluxOR thallium flux fluorescence; stronger effect = lower value. B-score at 10 µM. Q9NPC2;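 active means ratio B-score over 3 SD below the library mean, with starting fluorescence within 5 SD of its mean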;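 further: negative B-score means less thallium flux so channel inhibition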
KCNK9 inh conf: human KCNK9 inhibitor confirmation; shares compounds with KCNK9 inh; HEK293 KCNK9 cells, FluxOR thallium flux fluorescence; inhibition, % at 10 µM; actives 43% (n = 4,900); AID 492992;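 active means thallium signal inhibited by more than 5 SD of the compound-free buffer control wells, on both duplicate plates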
Kir2-1 spec: tests whether KCNK9 modulators also affect mouse Kir2.1 | shares compounds with KCNK9 inh | actives 4% (n = 4,900) | inhibition, % at 10 µM | Kir2.1 cells, FluxOR thallium flux fluorescence;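 active means thallium signal drop more than 5 SD beyond the mean of the no-compound control wells, seen in both duplicate plates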;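 further: signal is fluorescence rise after thallium addition divided by baseline fluorescence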
KCNK9 uninduced: non-induced cell nonspecific activity of KCNK9 modulators. actives 40% (n = 4,900). inhibition, % at 10 µM. shares compounds with KCNK9 inh. non-induced KCNK9-HEK293, FluxOR thallium flux;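 active means thallium signal drop beyond 5 SD of the untreated control mean, on both duplicate plates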
Of the large screens only hits and unclear results are named; the others gave an inactive call (follow-up assays come after a bar, where shown). Most compounds without a hit are left out; they make up all but 3.7% or so of the library.

Cc1cc(C)nc(N2CCC(C(=O)NNC(=O)c3ccc(Cl)cc3)CC2)n1	none
C=CCOc1ccc(C2=NO[C@@H]3[C@@H]4C[C@@H]([C@H]5C(=O)N(C)C(=O)[C@@H]45)[C@H]23)cc1	none
Cc1ccc(C(=O)OCCN2CCN(c3ncc(C(F)(F)F)cc3Cl)CC2)cc1	none | KCNK9 inh conf inactive | Kir2-1 spec inactive | KCNK9 uninduced inactive
CCCc1c(C)nc2ccc(OC)cc2c1SCCC(=O)O	none
COc1cccc(/C=N/Nc2ccc(S(=O)(=O)O)cc2)c1O	none
Cc1cc(C)c2nc(N(CCN(C)C)C(=O)c3ccc4ccccc4c3)sc2c1	none | KCNK9 inh conf inactive | Kir2-1 spec inactive | KCNK9 uninduced inactive
O=C(O)CN1C(=O)/C(=C\c2cc([N+](=O)[O-])ccc2OCc2ccccc2Cl)SC1=S	none | KCNK9 inh conf inactive | Kir2-1 spec inactive | KCNK9 uninduced inactive
O=C(NCCc1ccc(Cl)cc1)c1cc(-c2ccccn2)nc2ccccc12	none
Cc1cc(Cl)ccc1C(=O)C1CCCN(C(=O)c2ccc3ncccc3c2)C1 (centres undefined)	none | KCNK9 inh conf inactive | Kir2-1 spec inactive | KCNK9 uninduced inactive
CCOC(=O)n1c(=O)n(Cc2ccc(Cl)cc2Cl)c2ccccc21	KCNK9 inh -17 | KCNK9 inh conf 76% | Kir2-1 spec inactive | KCNK9 uninduced inactive
O=C(NNC(=O)c1ccccc1F)c1cccc(-n2cccc2)c1	none
Cc1ccc2sc(N(CCCN(C)C)C(=O)CCS(=O)(=O)c3ccccc3)nc2c1C	none
O=C1CC(c2ccc(Cl)cc2)CC(O)=C1C=NCCO (centres undefined)	none
Cc1cc(C(=O)CN2C(=O)C(=O)N(CC(C)C)C2=O)c(C)n1C1CC1	none (no result: Kir21 block, KCNQ1 block, hERG rescue, KCNQ1 act, KCNK9 inh)
COC(=O)c1cc(S(=O)(=O)N2CCCC(C)C2)cn1C (centres undefined)	none
Cc1ccc(C)c(OCc2cc(C(=O)N3CC[C@@H]4CCCC[C@H]4C3)no2)c1	none | KCNK9 inh conf inactive | Kir2-1 spec inactive | KCNK9 uninduced 24%
COc1ccc(Cl)cc1NC(=O)CSc1nc(N2CCOCC2)nc(N2CCOCC2)n1	none
O=C(NCCCN1CCOCC1)/C(=C/c1ccc(F)cc1)NC(=O)c1ccccc1	none
Cc1cccc(-c2cc(C(=O)Nc3ccncc3)c3ccccc3n2)c1	none
COc1ccccc1OCCOCCOc1ccccc1Cl	none | KCNK9 inh conf inactive | Kir2-1 spec inactive | KCNK9 uninduced inactive
Cc1ccc(SCCN2CCN(Cc3ccccc3)CC2)cc1	none | KCNK9 inh conf inactive | Kir2-1 spec inactive | KCNK9 uninduced inactive
Cc1ccc(Cn2cc(SCC(=O)Nc3nccs3)c3ccccc32)cc1	none | KCNK9 inh conf inactive | Kir2-1 spec inactive | KCNK9 uninduced inactive
O=S(=O)(c1ccc(F)c(F)c1)N1CCN(CCc2ccccc2)CC1	none | KCNK9 inh conf inactive | Kir2-1 spec inactive | KCNK9 uninduced inactive
CC(C1CC2CCC1C2)n1c(-c2cccs2)n[nH]c1=S (centres undefined)	KCNK9 inh -11 | KCNK9 inh conf 54% | Kir2-1 spec inactive | KCNK9 uninduced inactive
COc1ccc(CN(CCC(c2ccccc2)c2ccco2)C(=O)c2ccco2)cc1 (centres undefined)	KCNK9 inh -13 | KCNK9 inh conf 50% | Kir2-1 spec inactive | KCNK9 uninduced 29%
CC(C)(O)c1cc2ccc(C#Cc3ccsc3)cc2c(=O)o1	none (no result: Kir21 block, KCNQ1 block, hERG rescue, KCNQ1 act, KCNK9 inh)
C(=N\N(Cc1ccccc1)c1ccccc1)/c1cccnc1	KCNK9 inh -12 | KCNK9 inh conf 54% | Kir2-1 spec inactive | KCNK9 uninduced 26%
CC(Cc1cccs1)NC(=O)Nc1ccc(Cl)cc1 (centres undefined)	none
CCC(C)(C)n1nnnc1C(c1cccc(C#N)c1)N1CCN(c2cccc(C)c2C)CC1 (centres undefined)	KCNK3 block -9.5, KCNK9 inh -17 | KCNK9 inh conf 74% | Kir2-1 spec inactive | KCNK9 uninduced 38%
O=C(CN1CCCCC1)Nc1cc(S(=O)(=O)N2CCOCC2)ccc1N1CCCC1	none (no result: Kir21 block, KCNQ1 block, hERG rescue, KCNQ1 act, KCNK9 inh)
CC(=O)c1c(C)[nH]c(C(=O)OCC(=O)N2CC(C)OC(C)C2)c1C (centres undefined)	none
CC(=O)OCc1c(C(F)(F)F)nn(C)c1Sc1ccccc1	none
COc1ccc(C(=O)C2CCCN(C(=O)c3noc4c3CCCC4)C2)cc1F (centres undefined)	none | KCNK9 inh conf inactive | Kir2-1 spec inactive | KCNK9 uninduced inactive
Cc1cccc(N2CCN(C(=O)c3ccc4nc(-c5ccco5)c(-c5ccco5)nc4c3)CC2C)c1 (centres undefined)	KCNK9 inh -8.8 | KCNK9 inh conf 45% | Kir2-1 spec inactive | KCNK9 uninduced inactive
Fc1ccccc1N1CC(c2ccccc2)C(c2cccs2)=N1 (centres undefined)	KCNK9 inh -8.6 | KCNK9 inh conf 34% | Kir2-1 spec inactive | KCNK9 uninduced 43%
O=C(/C=C/c1cccc([N+](=O)[O-])c1)NCCSCc1c(Cl)cccc1Cl	none
Cc1cc(C)c2nc(Nc3nc(-c4ccccc4)cc(=O)[nH]3)nc(C)c2c1	none
CCOC(=O)c1ccccc1N/C=C/C(=O)c1ccccc1	KCNK9 inh -16 | KCNK9 inh conf 69% | Kir2-1 spec inactive | KCNK9 uninduced 36%
O=[N+]([O-])c1cc(Cl)ccc1N1CCN(c2cccc(C(F)(F)F)c2)CC1	KCNK9 inh -12 | KCNK9 inh conf 75% | Kir2-1 spec inactive | KCNK9 uninduced 51%
C=C(c1ccccc1C)[n+]1ccccc1	none
O=C(CSc1nc2ccccc2o1)Nc1ccccc1N1CCCCCC1	KCNK9 inh -11 | KCNK9 inh conf 61% | Kir2-1 spec 40% | KCNK9 uninduced 41%
C=CCN1C(=O)C(C)(C)N(C(=O)c2cccc([N+](=O)[O-])c2)c2ccccc21	none
COc1ccc(NCc2nc3ccccc3n2CCOc2ccccc2)cc1	Kir21 block -4.5, KCNK9 inh -11 | KCNK9 inh conf inactive | Kir2-1 spec inactive | KCNK9 uninduced 33%

High-throughput results as filed in PubChem BioAssay.
